PTEN del growth = growth suppressors of cells with PTEN tumor suppressor deletion. 1.2% of 140,000 active. viability, % at 10 µM. HCT116 PTEN-null viability, CellTiter-Glo, 60 h; active compounds read low;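 active means viability at or below a set limit, 4 SD under the median of all tested compounds, cut at about 3.7% in these data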;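 further: PTEN knockout HCT116 line with beta catenin targeted HCT116 as companion control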
bCat KO growth = beta-catenin-lacking colon tumor cell growth suppression. viability, % at 10 µM. 1.5% of 140,000 active. HCT116 beta-catenin knockout viability, CellTiter-Glo, 60 h; active compounds read low;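 active means viability at or under a set limit, the compound median less 4 SD, cut at about 6% in these data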
H69AR growth 86K = blocks growth of human H69AR lung tumor cells; H69AR lung tumor viability, ATP luminescence, 72 h; active compounds read low; viability, % at 10 µM; 6% of 85,000 active; AID 598;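 active means viability at or below 40%; inactive means viability above 40%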;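 further: multidrug resistant small cell line overexpressing MRP-1 efflux transporter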
HUVEC inhibit = inhibitors of human endothelial cell proliferation | AID 648 | viability, % at 10 µM (by protocol) | 1.1% of 86,000 active | HUVEC proliferation, CellTiter-Glo luminescence, 72 h; active compounds read low;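 active means viability at or below 30%; inactive means viability above 30%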
Fibroblast inh = blocks proliferation of human lung fibroblasts. 1.1% of 85,000 active. LL 47 human lung fibroblast viability, ATP luminescence; active compounds read low. AID 719. viability, % at 10 µM;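 active means viability at or below 50% in the single dose screen; inactive means viability above 50%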;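 further: compound exposure lasted 72 h before the ATP readout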
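Benchmarks: Cell-only wells, no compound | Test system: LL 47 human lung fibroblasts, passage 12 or lower | Input: 1,150 cells/well | Measured by: CellTiter-Glo luminescence measuring cellular ATP | Medium: IMEM, 15% FBS supplement | Schedule: Overnight attachment after seeding, then 72 h compound exposure at 37 °C | Doses: Compound addition at 0.1% DMSO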
Large screens that a line does not name were inactive. Many of the other results were omitted from the sample, so hits are more common in it than they were.

O=C(N/N=C/c1cccc(C(F)(F)F)c1)C1CCN(c2ncc(C(F)(F)F)cc2Cl)CC1	PTEN del growth 2.1, bCat KO growth 4.0 (no result: H69AR growth 86K, HUVEC inhibit, Fibroblast inh)
CN1CCN(C(=O)c2cc3nc(-c4ccccc4)cc(-c4ccccc4)n3n2)CC1	none
COC(=O)c1c(-c2ccc(Br)cc2)noc1N	H69AR growth 86K 29
COCC(C)NC(=O)CCS(=O)(=O)c1nc(-c2ccc(OC)cc2)cc(C(F)(F)F)n1 (centres undefined)	none (no result: H69AR growth 86K, HUVEC inhibit, Fibroblast inh)
CCCCN1C2CCCC1CC(NC(=O)N(C(C)C)C(C)C)C2 (centres undefined)	none (no result: PTEN del growth, bCat KO growth)
Cc1ccc(S(=O)(=O)CCSc2nc(C)cc(C(F)(F)F)c2C#N)cc1	H69AR growth 86K 1.6
C#CCN(C(=O)Nc1ccccc1)c1ccccc1	none (no result: H69AR growth 86K, HUVEC inhibit, Fibroblast inh)
CCCOc1cccc(C(=O)N(Cc2cccs2)C2CCS(=O)(=O)C2)c1 (centres undefined)	none
CCOC(=O)N1CCC(n2c(=S)[nH]c3cc(OCC)c(OCC)cc3c2=O)CC1	H69AR growth 86K 22, HUVEC inhibit 28, Fibroblast inh 12
Cc1ccc(C(C(=O)NC2CCCC2)N(Cc2ccc3c(c2)OCO3)C(=O)Cc2cccs2)cc1 (centres undefined)	none
Cc1cccc2[nH]c(-c3ccc(NC(=O)c4ccco4)cc3)nc12	H69AR growth 86K 35
CC(C)c1ccc(-c2nn(-c3ccccc3)cc2C2C(C#N)=C(N)OC3=C2C(=O)CC(C)(C)C3)cc1 (centres undefined)	none (no result: H69AR growth 86K, HUVEC inhibit, Fibroblast inh)
CN1CCN(c2nc(-c3ccccc3)c3cc(Cl)ccc3n2)CC1	H69AR growth 86K 39
O=C(Nc1nnc(-c2ccccc2Cl)o1)c1cc2cc([N+](=O)[O-])ccc2s1	none (no result: H69AR growth 86K, HUVEC inhibit, Fibroblast inh)
Oc1nc(Nc2cccc(Cl)c2)sc1/C=C1\C=Nc2ccccc21	none (no result: H69AR growth 86K, HUVEC inhibit, Fibroblast inh)
O=C(CC(Sc1ccccc1)c1cccs1)c1ccco1 (centres undefined)	H69AR growth 86K 1.9 (no result: Fibroblast inh)
CN1CCN(c2ccc(NC(=O)Cc3ccccc3)cc2)CC1	none
COc1cc2[nH]c3c(N4CCN(c5ccccn5)CC4)ncnc3c2cc1OC	PTEN del growth 2.7, H69AR growth 86K 24
O=C(NNC(=S)NC(=O)c1ccccc1[N+](=O)[O-])c1ccccc1	H69AR growth 86K 25.4
Cc1ccc2nc(-c3ccc(NC(=O)CSc4ccccc4)cc3)[nH]c2c1	bCat KO growth 3.2 (no result: H69AR growth 86K, HUVEC inhibit, Fibroblast inh)
CC1(C)SC(=S)N(NC(=O)Nc2cccc3ccccc23)C1N(O)C(=O)Nc1ccccc1 (centres undefined)	none (no result: H69AR growth 86K, HUVEC inhibit, Fibroblast inh)
O=C(c1ccc(S(=O)(=O)N2CCC(c3nc4ccccc4[nH]3)CC2)cc1)N1CCOCC1	none
Cc1cc(C)n(-c2nc(-n3nc(C)cc3C)c3c4c(sc3n2)COC(C)(C)C4)n1	H69AR growth 86K 25.6
COc1ccc(/C(C)=N/OC/C(O)=C(\C#N)c2nc3ccccc3[nH]2)cc1	none (no result: H69AR growth 86K, HUVEC inhibit, Fibroblast inh)
COc1ccc(CN(CCC(c2ccccc2)c2ccc(OC(C)C)cc2)C(=O)CCl)cc1OC (centres undefined)	PTEN del growth 1.5, bCat KO growth 1.5 (no result: H69AR growth 86K, HUVEC inhibit, Fibroblast inh)
CCNc1ccc(Br)cc(C(=O)/C=C/c2ccc(Cl)cc2)c1=O	none (no result: H69AR growth 86K, HUVEC inhibit, Fibroblast inh)
CCOc1cc(C(=O)N/N=C/C(Br)=C/c2ccccc2)cc(OCC)c1OCC	PTEN del growth 2.3 (no result: H69AR growth 86K, HUVEC inhibit, Fibroblast inh)
CCc1ccc2[nH]c(=O)c(CN(Cc3ccccc3)C(=O)Nc3ccccc3OC)cc2c1	H69AR growth 86K 38.7, Fibroblast inh 49.2
C=CCOc1ccc2c(c1)C(=NO)c1cc(OCC=C)ccc1-2	H69AR growth 86K 33.6
Cc1ccc2nc(NC(=O)C3CCCN(S(=O)(=O)c4cccnc4)C3)sc2c1 (centres undefined)	H69AR growth 86K 28
COc1ccc(Cn2c(=O)[nH]c3cc(C(=O)Nc4ccc(N5CCN(C)CC5)cc4)ccc32)cc1	none (no result: H69AR growth 86K, HUVEC inhibit, Fibroblast inh)
CCCC(=O)N1CCN(c2ccc([N+](=O)[O-])c(NC(C)c3ccccc3)c2)CC1 (centres undefined)	none (no result: H69AR growth 86K, HUVEC inhibit, Fibroblast inh)
CCC(C)n1c(C)nc2c(c1=O)c1nc3ccccc3nc1n2CCC1=CCCCC1 (centres undefined)	H69AR growth 86K 3.6
O=C(CCNc1ccc(F)c(Cl)c1)c1ccco1	bCat KO growth 2.2, H69AR growth 86K 1.8
CCOc1cc(/C=C2/C(=O)ON=C2C)ccc1OCc1ccc(F)cc1	none (no result: H69AR growth 86K, HUVEC inhibit, Fibroblast inh)
Brc1ccc(C2=CC(c3cccs3)n3ncnc3N2)cc1 (centres undefined)	none
CCN(CC)S(=O)(=O)c1cccc(NC(=O)c2cc(=O)[nH]c3ccccc23)c1	none (no result: H69AR growth 86K, HUVEC inhibit, Fibroblast inh)
Cc1ccc(O)c(-c2cc(-c3cccc(F)c3)n[nH]2)c1	H69AR growth 86K 0.6, HUVEC inhibit 28
c1csc(-c2csc3nc(CN4CCOCC4)nc(NCc4ccc5c(c4)OCO5)c23)c1	none
O=C1CN(c2nc(-c3ccccc3)c3cc(Cl)ccc3n2)c2ccccc2N1	none (no result: H69AR growth 86K, HUVEC inhibit, Fibroblast inh)
O=C(CNC(c1ccccc1)c1ccccc1)Nc1ccccc1-c1ccccc1	none (no result: H69AR growth 86K, HUVEC inhibit, Fibroblast inh)

From PubChem
